Fewer inactive variants are shown than the library holds.
B1: tRNA (parent)
chain: GUUCCGUUGGCGUAAUGGUAACGCGUCUCCCUCCUAAGGAGAAGACUGCGGGUUCGAGUCCCGUACGGAACG

Variants of: B1
Experiment: yeast fitness relative to wild type (ratio to wild type); higher = fitter; tRNA-Arg(CCU), competitive growth, 37 C, YPD
Procedure, shortened: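 Start and end populations of a pooled competition were compared by 100-nucleotide paired-end sequencing of gene amplicons. The Saccharomyces cerevisiae strains carried tRNA-Arg(CCU) gene variants at the native genomic locus, synthesised with a 3% per-site mutation rate at 69 sites, and competed in YPD at 37°C for 24 hours in six parallel replicates. Darwinian fitness relative to wild type was based on the change in genotype frequencies. Genotypes required ≥ 100 starting reads, and estimates < 0.5 were set to 0.5.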

GUUCCGUUGGAGUAAUGGUAACGCGUCUUCCUCCUAAGGAGACGACUGCGGGUUCGAGUCCCGUUCGGAACG [C11A C29U A43C A65U] and GUUCCGUUGGAGUAAUGGUAACGCGUCUCCCUCCUAAGGAGAAGACUGCGGGUUCGAGUCGCGUACGGAACG [C11A C61G] cannot be ordered by yeast fitness: no more than 0.5 for the first, no more than 0.5 for the second.

GUUCCGUUGGAGUAAAGGUAACGCGUCUGCCUCCUAAGGAGCAGACUGCGAGUUCGAGUCCCGUACGGAACG [C11A U16A C29G A42C G51A] and GUUCCGUUGGAGUAAUGGUAACGCGUCUCCCUCCUAAGGAGAAGACUGCGGCUUCGAGUCCCGUAUGGCACG [C11A G52C C66U A69C] cannot be ordered by yeast fitness: no more than 0.5 for the first, no more than 0.5 for the second.

GUUCCGUUGGAGUAAUGGUAACGCCUCUUCCUCCUAAGGAGAAGACUGCGGGUUCGAGUCCCGUACGGAACG [C11A G25C C29U] and GUUCCGUUGGAGUAAUGGUAACGCGUUUCCCUUCCAAGGAGAAGACUGCGGGUUCGUGUCCCGUACGGAACG [C11A C27U C33U U35C A57U] cannot be ordered by yeast fitness: no more than 0.5 for the first, no more than 0.5 for the second.

GUUCCGUUGGAGUAAUGGUAACGCGUCUCCCUCCUAAGCAGAAGACUGCGGGUUCGAGUCCUGUACGGAACG [C11A G39C C62U] and GUUCCGUUGGAGUAAUGGUAACGCGUGUCCCUCCUAAGGAGAAGACUGCGGGUUCGAGUCGCGUACGAAACG [C11A C27G C61G G68A] cannot be ordered by yeast fitness: no more than 0.5 for the first, no more than 0.5 for the second.

GUUCCGUUGGAGUAAUGGGAACGCGUCUCCCUCCUGAGGAGAAGACUGCGGGUUCGAGUCCCGUAUGGAACG [C11A U19G A36G C66U] and GUUCCGUUGGAGUAAUGGGAACGCGUCUCCCUCCUGAGGAGAAGACUGCGGGUCCGAGUCCCGCACAGAACG [C11A U19G A36G U54C U64C G67A] cannot be ordered by yeast fitness: no more than 0.5 for the first, no more than 0.5 for the second.

Going from GUUCCGUUGGAGUAAUGGUAACGCGUCUUCCUCCUAAGGAGAAGACUGCGGGUUCGCGUCCCGUACGGAACG [C11A C29U A57C] to GUUCCGUUGGAGUAAUGGUAACGCGUGUCCCUUCUAAGGAGAAGACUGCGGGUUCAAGUCGCGUACGGAACG [C11A C27G C33U G56A C61G], the yeast fitness falls from 0.732 to no more than 0.5.

GUUCCGUUGGAGUAAUGCUAACGCGUCUCCCUCCUAAGGAGAAGCCUGCGGGUUCGCGUCCCGUACGCAACG [C11A G18C A45C A57C G68C] and GUUCCGUUGGAGUAAUGGUAACGCGUCUCCGUCCUAAGGAGUAGACUGCGGGUUCGAGUCCUGAACGGAACG [C11A C31G A42U C62U U64A] cannot be ordered by yeast fitness: no more than 0.5 for the first, no more than 0.5 for the second.

Compared with GUUCCGUUGGAGUAAUGGUAACGCGUCUUCCUCGUGAGGAGAAGACUGCGGGUUCGAGUCCCGUACGGAACG [C11A C29U C34G A36G], GUUCCGUUGGAGUAAUGGUAACCCGUCUCCCUCCUAAGGAGCCGACUGCGGGUUCGAGUCCCGUACGGAACG [C11A G23C A42C A43C] is lower in yeast fitness: 0.607 for the first, no more than 0.5 for the second.

Compared with GUUCCGUUGGAGUAAUGGUAACGCGUCUCCCUCGUAAGGAGAAGACUGCAGGUUCGAGUCCCGUACGGAACG [C11A C34G G50A], GUUCCGUUGGAGUAAUGGUAACGCGUCUCUCUCCUAAGGAGAAGACUGAGGGUUCGAGUCCCGUACGGUACG [C11A C30U C49A A69U] is lower in yeast fitness: 0.681 for the first, no more than 0.5 for the second.

GUUCCGUUGGAGUAAUGGUAACGCGUCUCCCUCCUAAGGAGAAGACUGCGGCUUCGAGUCCCGUACAGAACG [C11A G52C G67A] and GUUCCGUUGGAGUAACGCUGACGCGUCUCCCUCCUAAGGAGAAGCCUGCGGGUUCGCGUCCCGUACGCAACG [C11A U16C G18C A20G A45C A57C G68C] cannot be ordered by yeast fitness: no more than 0.5 for the first, no more than 0.5 for the second.

Compared with GUUCCGUUGGAGUAAUGGUAACGCGUGUCCCUCCAAAGGAGAUGACUGCGGGUCCGAGUCCCGUGCGGAACG [C11A C27G U35A A43U U54C A65G], GUUCCGUUGGAGUAAUCGUAACGCGUCUCCCUCCUGAGGACAAGACUGCGGGCUCGAGUCACGUACGAAACG [C11A G17C A36G G41C U53C C61A G68A] is lower in yeast fitness: 0.659 for the first, no more than 0.5 for the second.

First: GUUCCGUUGGAGUAAUGGUAACGCGUCUCCCUCCUAAGGAGAAGAUUGCGGGUUCGAGUCCCGCACGGAACG [C11A C46U U64C]
Second: GUUCCGUUGGAGUAAUGGUAACGCGUCUCCCUUCUAAGGAGAUGACUGCGGGUUCGAGUCCCGUACGGAACG [C11A C33U A43U]
The yeast fitness of the first is lower: no more than 0.5 for the first, 0.532 for the second.

First: GUUCCGUUGGAGUAAUGGUAACGCGUCUCCGUCCUAAGGAGAAGACUGCGGGUUCGAGUCCCGUACGGAACG [C11A C31G]
Second: GUUCCGUUGGAGAAAUGGUAACGCGUCUCCGUCCUAAGGAGAAGACUGCGGGUUUGAGUCCCGUACGGAACG [C11A U13A C31G C55U]
The yeast fitness of the first is higher: 0.592 for the first, no more than 0.5 for the second.

Compared with GUUCCGUUGGAGUAAUGAUAACGCGUCUCCCUCCUAAGGAGAAGACUGCGGGUUCGAAUCCCGCACGGAACG [C11A G18A G58A U64C], GUUCCGUUGGAGUAAUGGUAACGCGUGUCCCUCCUAAGGAGAAGACUGCGGGUUCGAGUCGCGUACGGAACG [C11A C27G C61G] is higher in yeast fitness: no more than 0.5 for the first, 0.52 for the second.

GUUCCGUUGGAGUAAUGGUAACGCGUCUCCCUCCUAAGGAGAAGAUUACGGGUUUGAGACCCGUACGGAACG [C11A C46U G48A C55U U59A] and GUUCCGUUGGAGUAAUGGUAACGCGUCUCCCUCCUAAGGAGAAGACUGCGGGUUCGAGUCCAGUACGGAACG [C11A C62A] cannot be ordered by yeast fitness: no more than 0.5 for the first, no more than 0.5 for the second.

First: GUUCCGUUGGAGUAAUGGUAACGCGUCUCCCUCCUAAGGAGAAGACUGCGGGUUCGAGUCCUGUACGGAACG [C11A C62U]
Second: GUUCCGUUGGAGUAAUGGUAACGCGUCUCCCUCCUAAGGAGAAGACUGCGAGUUCGAGUCCCGUAGGGAACG [C11A G51A C66G]
The yeast fitness of the first is higher: 0.616 for the first, no more than 0.5 for the second.

GUUCCGUUGGAGUAAUCGUAACGCGUCUCCCUCCUGAGGACAAGGCUGUGGGUUCGAGUCCCGUACGGAACG [C11A G17C A36G G41C A45G C49U] and GUUCCGUUGGAGUAAUGGUAACGCGUAUCCCUCCUAAGGAGAAGACUGCGGGUUUGAGUCCCGUACGGAACG [C11A C27A C55U] cannot be ordered by yeast fitness: no more than 0.5 for the first, no more than 0.5 for the second.

Compared with GUUCCGUUGGAGUAAUGGUAACGCGUGUCGCUCCUAAGGAGAACACUGCGGGUUCGAGUCCCGUACGGAACG [C11A C27G C30G G44C], GUUCCGUUGGAGUAAUGGUAACGCGUUUCCCUUCCAAGGAGAAGACUGCGGGUUCGAGUCCCGUACGGAACG [C11A C27U C33U U35C] is higher in yeast fitness: 0.538 for the first, 0.634 for the second.

In the case of GUUCCGUUGGAGUAACGCUAACGCGUCUCCCUCCCAAGGAGAAGCCUGCGGGUUCGCGUCCCGUACGCAACG [C11A U16C G18C U35C A45C A57C G68C], the yeast fitness is reported as 0.515.
